An excerpt weighted towards active compounds, which were near 2% of everything screened.
MT1-MMP act inh: inhibitors of human MT1-MMP activation; P50281; hit rate 0.061% among 360,000; AID 651647; HT1080 RFP-PRO-GFP cells, GFP/RFP ratio fluorescence, overnight; percent of plate control window, DMSO zero; GFP/RFP ratio change, % at 20 µM;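 active = GFP/RFP ratio change of at least 30% with cell ATP level not reduced by more than half and red fluorescence within 50% of control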
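Material – HT1080 RFP-PRO-GFP cells · Control set – DMSO wells and RFP-L50D-GFP cells · Incubation – overnight cell settling, then overnight compound exposure, 37 °C, 5% CO2 · Compound dosing – single-point 20 µM compound, 1% DMSO · Read-out – GFP/RFP fluorescence ratio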
Exocytosis inh: lytic granule exocytosis inhibition; hit rate 0.66% among 360,000; TALL-104 LAMP-1 surface exposure, flow cytometry; cells stimulated with thapsigargin and PMA; inhibition, % at 10 µM;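 active = inhibition above about 55%, limit read from the data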
DAGLB inh: diacylglycerol lipase beta (human) inhibition. Q8NCG7. HEK293T DAGLB membrane lysate, EnzChek fluorogenic substrate. inhibition, % at 5.17 µM. hit rate 0.059% among 340,000. AID 504411; in the data active = inhibition above about 34%
FGF22 binding-1: FGF22 (human) thermal shift binding; AID 651658; Q9HCT0; recombinant FGF22 thermal shift, SYPRO orange fluorescence; percent of sucrose octasulfate shift, DMSO zero; hit rate 1.5% among 340,000; activity (Tm shift, normalised), % at 9.99 µM;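 active = mean Tm shift, scaled 0 neutral to 100 positive control, at about 1.3% or above, every replicate too, limit read from the data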
ABCB6 inh MLPCN: human ABCB6 transporter inhibition. Q9NP58. K562-ABCB6 porphyrin accumulation, flow cytometry, 1 h; stronger effect = lower value. fluorescence ratio to DMSO, % at 10 µM. hit rate 0.19% among 360,000. AID 602162;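 active = fluorescence ratio to DMSO below 75%, the collection mean minus 3 SD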;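 note: signal is porphyrin accumulated inside mitochondria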
VLA-4 inh: inhibition in a human VLA-4 binding assay; AID 2557; P13612; inhibition, % (about 7 µM as worked out from the volumes in the protocol); VLA-4 expressing cells, ligand binding flow cytometry; hit rate 0.2% among 330,000; in the data active = inhibition above about 50%
Target sequence (P13612 whole entry, looked up): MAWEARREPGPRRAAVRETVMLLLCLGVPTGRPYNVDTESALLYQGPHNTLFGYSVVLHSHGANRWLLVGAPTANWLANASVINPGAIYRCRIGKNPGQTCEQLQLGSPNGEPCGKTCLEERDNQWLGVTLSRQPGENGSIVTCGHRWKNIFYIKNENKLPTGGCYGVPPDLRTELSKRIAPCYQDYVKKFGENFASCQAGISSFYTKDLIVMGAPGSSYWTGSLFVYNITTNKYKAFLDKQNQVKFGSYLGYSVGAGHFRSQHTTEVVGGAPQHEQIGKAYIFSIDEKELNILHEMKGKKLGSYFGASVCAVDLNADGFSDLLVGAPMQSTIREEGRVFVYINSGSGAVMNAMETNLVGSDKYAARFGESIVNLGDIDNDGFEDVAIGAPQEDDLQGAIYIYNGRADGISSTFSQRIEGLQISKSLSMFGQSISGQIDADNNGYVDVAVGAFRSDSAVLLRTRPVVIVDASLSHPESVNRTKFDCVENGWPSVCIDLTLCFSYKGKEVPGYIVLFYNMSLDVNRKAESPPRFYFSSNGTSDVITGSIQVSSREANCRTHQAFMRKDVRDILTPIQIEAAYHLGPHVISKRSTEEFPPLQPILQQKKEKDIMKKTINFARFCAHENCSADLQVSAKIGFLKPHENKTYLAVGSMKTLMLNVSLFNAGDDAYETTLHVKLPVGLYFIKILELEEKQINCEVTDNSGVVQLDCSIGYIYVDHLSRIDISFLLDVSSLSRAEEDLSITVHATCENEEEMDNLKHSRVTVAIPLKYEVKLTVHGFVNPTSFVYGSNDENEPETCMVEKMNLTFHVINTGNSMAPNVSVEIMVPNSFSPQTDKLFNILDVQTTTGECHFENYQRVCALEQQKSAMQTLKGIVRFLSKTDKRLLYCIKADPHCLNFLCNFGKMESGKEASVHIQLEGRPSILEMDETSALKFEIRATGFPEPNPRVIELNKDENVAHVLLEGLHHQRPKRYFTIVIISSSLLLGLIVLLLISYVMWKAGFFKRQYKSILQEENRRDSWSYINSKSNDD
FGF22 binding-2: binds human FGF22 shifting its melting temperature | AID 720646 | hit rate 2% among 1,000 | shares compounds with FGF22 binding-1 | thermal shift activity, °C (ΔTm) at 38 µM | recombinant FGF22 thermal shift, SYPRO orange fluorescence;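 active = fitted rise in melting shift crosses a set limit at or below the top valid dose tested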
FGF22 TSA: binds human FGF22 shifting its melting temperature; Tm shift (activity), % at 38 µM; AID 743017; 50 tested, under 10 active; shares compounds with FGF22 binding-1; Thermal shift assay, SYPRO orange, melting temperature shift;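 active = compounds whose fitted dose curve of melting temperature shift rises past a set threshold within the tested doses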
SYPRO no-protein: compound-only SYPRO artifact for FGF22 binders | AC50, µM (doses to about 38 µM) | hit rate 2% among 1,000 | compound-only SYPRO orange thermal shift counter-screen, no protein | shares compounds with FGF22 binding-1;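 active = rising signal whose fitted curve reaches the 0.54 level within the top valid dose, showing a melting point, actives reach about 13 µM in these data; inactive = the rest, including activity in the opposite direction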; note: value is where the raw curve crosses a fixed level and not half-maximal
Hits are given with their value.

`CCC(=O)N(NC1=NS(=O)(=O)c2ccccc21)S(=O)(=O)c1ccc(C)cc1` gave MT1-MMP act inh inactive, Exocytosis inh inactive, DAGLB inh inactive, FGF22 binding-1 1.7, ABCB6 inh MLPCN inactive, VLA-4 inh inactive, FGF22 binding-2 inactive and SYPRO no-protein inactive.
For C[C@@H]1CN([C@H](C)CO)S(=O)(=O)c2ccc(-c3cncnc3)cc2O[C@@H]1CN(C)C(=O)CN(C)C the results were FGF22 binding-1 15.3, FGF22 binding-2 inactive and SYPRO no-protein inactive.
`O=C(NC1CCCCC1)c1cc(-c2cccc(Cl)c2)on1` gave MT1-MMP act inh inactive, Exocytosis inh inactive, DAGLB inh inactive, FGF22 binding-1 3.9, ABCB6 inh MLPCN inactive, VLA-4 inh inactive, FGF22 binding-2 inactive and SYPRO no-protein inactive.
`O=C(O)c1cccc(N/N=C(\N=Nc2ccccc2)c2ccccc2)c1` gave MT1-MMP act inh inactive, Exocytosis inh inactive, DAGLB inh inactive, FGF22 binding-1 inactive, ABCB6 inh MLPCN inactive and VLA-4 inh inactive.
Screening CC(=O)N1[C@@H](CO)[C@@H](c2ccccc2)C12CN(C(=O)c1ccccn1)C2 returned FGF22 binding-1 1.4, FGF22 binding-2 inactive and SYPRO no-protein inactive.
Screening CN1C(=O)c2cc(NC(=O)C3CCCC3)ccc2OC[C@@H]2O[C@H](CC(=O)NCC(F)(F)F)CC[C@H]21 returned FGF22 binding-1 inactive.
For COc1ccc(CN(C)C[C@H]2Oc3ccc(NC(=O)Cc4ccccc4)cc3C(=O)N([C@@H](C)CO)C[C@H]2C)cc1 the results were FGF22 binding-1 8.9, FGF22 binding-2 inactive and SYPRO no-protein inactive.
For CCN(CC)S(=O)(=O)c1ccc(NC2=NS(=O)(=O)c3ccccc32)cc1 the results were MT1-MMP act inh inactive, Exocytosis inh inactive, DAGLB inh inactive, FGF22 binding-1 inactive, ABCB6 inh MLPCN inactive and VLA-4 inh inactive.
C[C@H](CO)N1C[C@H](C)[C@@H](CN(C)S(=O)(=O)c2ccccc2)Oc2c(NC(=O)C3CC3)cccc2C1=O was read as MT1-MMP act inh inactive, Exocytosis inh inactive, DAGLB inh inactive, FGF22 binding-1 2.6, ABCB6 inh MLPCN inactive, FGF22 binding-2 inactive and SYPRO no-protein inactive.
Screening C[C@@H]1CCCCO[C@@H](CN(C)C(=O)Nc2ccc(F)cc2)[C@H](C)CN([C@@H](C)CO)C(=O)c2cc(NC(=O)C3CCCCC3)ccc2O1 returned FGF22 binding-1 inactive.
COc1cc2oc(=O)cc(-c3ccc(-c4ccc(C)cc4)cc3)c2c(OC)c1OC was read as MT1-MMP act inh inactive, Exocytosis inh inactive, DAGLB inh inactive, FGF22 binding-1 inactive and ABCB6 inh MLPCN inactive.
For COc1ccc2nc(NC(=O)CCc3cc(OC)c(OC)c(OC)c3)sc2c1 the results were MT1-MMP act inh inactive, Exocytosis inh inactive, DAGLB inh inactive, FGF22 binding-1 1.9, ABCB6 inh MLPCN inactive, VLA-4 inh inactive, FGF22 binding-2 inactive and SYPRO no-protein inactive.
C[C@H]1CN([C@@H](C)CO)C(=O)c2cc(NC(=O)c3ccncc3)ccc2O[C@@H]1CN(C)S(=O)(=O)c1cn(C)cn1 was read as FGF22 binding-1 1.4, FGF22 binding-2 inactive and SYPRO no-protein inactive.
For O=C(CCN1CCCCC1)NCC[C@@H]1CC[C@@H](NC(=O)C2CC2)[C@@H](CO)O1 the results were FGF22 binding-1 inactive.
For COc1ccc(S(=O)(=O)N(C)C[C@@H]2Oc3c(NC(=O)c4cc(C)nn4C)cccc3C(=O)N([C@H](C)CO)C[C@H]2C)cc1 the results were FGF22 binding-1 1.3, FGF22 binding-2 inactive and SYPRO no-protein inactive.
Screening CC1(C)Cc2c(ccc3ccccc23)/C(=C/C(=O)N2CCCCC2)N1 returned MT1-MMP act inh inactive, Exocytosis inh inactive, DAGLB inh inactive, ABCB6 inh MLPCN inactive and VLA-4 inh inactive.
`N=c1c2c(n(Cc3ccc(Cl)c(Cl)c3)c3c1CCC3)CCCC2` gave MT1-MMP act inh inactive, Exocytosis inh inactive, DAGLB inh inactive, ABCB6 inh MLPCN inactive and VLA-4 inh inactive.
`O=C(NNC(=O)C1CC1)c1ccc(-c2ccccc2)cc1` gave MT1-MMP act inh inactive, Exocytosis inh inactive, DAGLB inh inactive, FGF22 binding-1 inactive, ABCB6 inh MLPCN inactive and VLA-4 inh inactive.
C[C@H](CO)N1C[C@H](C)[C@@H](CN(C)C(=O)CN(C)C)Oc2cc(C3=CCCCC3)ccc2S1(=O)=O was read as FGF22 binding-1 1.6, FGF22 binding-2 inactive and SYPRO no-protein inactive.
Screening O=C(C[C@H]1CC[C@H]2[C@@H](COC[C@@H](O)CN2S(=O)(=O)c2cccc(F)c2)O1)Nc1ccc(-c2ccccc2)cc1 returned FGF22 binding-1 3.3, FGF22 binding-2 inactive and SYPRO no-protein inactive.
Screening COc1ccccc1NS(=O)(=O)c1cc(C(=O)Nc2ccc(S(=O)(=O)Nc3onc(C)c3C)cc2)ccc1C returned MT1-MMP act inh inactive, Exocytosis inh inactive, DAGLB inh inactive, FGF22 binding-1 1.8, ABCB6 inh MLPCN inactive, FGF22 binding-2 inactive and SYPRO no-protein inactive.
Screening O=S(=O)(Nn1cnnc1)c1ccccc1 returned MT1-MMP act inh inactive, Exocytosis inh inactive, DAGLB inh inactive, ABCB6 inh MLPCN inactive and VLA-4 inh inactive.
For C[C@@H]1CCCCO[C@H](CN(C)Cc2ccncc2)[C@H](C)CN([C@@H](C)CO)C(=O)c2cc(NC(=O)Nc3ccc4c(c3)OCO4)ccc2O1 the results were FGF22 binding-1 inactive.
For COCC#Cc1cnc2c(c1)C(=O)N([C@@H](C)CO)C[C@H](C)[C@H](CN(C)Cc1ccc(F)cc1)O2 the results were FGF22 binding-1 inactive.
Screening CC(C)NC(=O)Nc1ccc2c(c1)C(=O)N([C@@H](C)CO)C[C@@H](C)[C@@H](CN(C)C(=O)Nc1ccccc1)OCCCC[C@@H](C)O2 returned FGF22 binding-1 28.0, FGF22 binding-2 inactive and SYPRO no-protein inactive.
O=c1[nH]c(-c2ccc(F)cc2)nc2c1sc(=S)n2-c1ccccc1 was read as MT1-MMP act inh inactive, Exocytosis inh inactive, DAGLB inh inactive, FGF22 binding-1 inactive, ABCB6 inh MLPCN inactive and VLA-4 inh inactive.
For Clc1ccc(Nc2ccc(NCc3ccccc3)nn2)cc1 the results were MT1-MMP act inh inactive, Exocytosis inh inactive, DAGLB inh inactive, FGF22 binding-1 2.3, ABCB6 inh MLPCN inactive, VLA-4 inh inactive, FGF22 binding-2 inactive, FGF22 TSA inactive and SYPRO no-protein inactive.
Screening CN(C)CCN(C(=O)c1ccc(S(=O)(=O)N(C)c2ccccc2)cc1)c1nc2cc3c(cc2s1)OCO3 returned MT1-MMP act inh inactive, Exocytosis inh inactive, DAGLB inh inactive, FGF22 binding-1 inactive, ABCB6 inh MLPCN inactive and VLA-4 inh inactive.

Screening data as filed in PubChem BioAssay.
